Source: ChEMBL document CHEMBL1142458, “Computational structure-activity relationship analysis of non-peptide inducers of macrophage tumor necrosis factor-alpha production” (Bioorg Med Chem, 2008)
Activity calls are given as the source filed them. No rule for the calls is given here.

How the values were obtained:
J774.A1 [1] = test: Stimulation of TNFalpha production in mouse J774.A1 cells at 50 uM after 24 hrs by ELISA relative to untreated control; format: functional
How it was run: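 Murine J774.A1 macrophages grown in DMEM with 10% heat-inactivated FBS and 10 mM HEPES at 37°C under 5% CO2, detached by scraping. Plated at 2×10^5 cells/well in medium with 3% FBS and exposed 24 hr to compound, DMSO vehicle or LPS. Supernatant TNF-α measured by murine ELISA against a standard curve. Reported as fold-increase over DMSO control.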

J774.A1 [2] = test: Cytotoxicity against mouse J774.A1 cells assessed as effect on cell viability at <=50 uM after 24 hrs; format: cell-based; details: j774.a1, 24 h

Structure (SMILES)	fold change (FC) (J774.A1 [1])	Activity (J774.A1 [1])	Activity (J774.A1 [2])
O=C(N/N=C/c1ccc(-c2ccc([N+](=O)[O-])cc2Cl)o1)c1ccc2c(c1)OCO2	35		
O=C(N/N=C/c1ccco1)c1ccc(Cl)cc1Cl		inactive	
O=C(N/N=C/c1cc(Br)c(Br)o1)c1ccc2c(c1)OCO2	<5		
Cc1ccc(-c2ccc(/C=N/NC(=O)c3ccncc3)o2)cc1Cl	50		Non-toxic
Cc1ccc(C(=O)N/N=C/c2ccc(C)o2)cc1		inactive	
CN(C)c1ccc(/C=N\NC(=O)c2ccc([N+](=O)[O-])cc2)cc1	25		
O=C(N/N=C/c1ccc(-c2cccc(Cl)c2Cl)o1)c1ccccc1	8		
O=C(N/N=C/c1ccc(-c2cccc(Cl)c2Cl)o1)c1cccnc1		inactive	Non-toxic
Cc1ccc(C(=O)N/N=C/c2ccc(-c3cc(Cl)ccc3Cl)o2)cn1		inactive	Non-toxic
O=C(N/N=C/c1ccc(-c2ccc(Br)cc2)o1)c1cccnc1		inactive	Non-toxic
CN(C)c1ccc(/C=N/NC(=O)c2ccc3c(c2)OCO3)cc1		inactive	
O=C(N/N=C/c1ccc(-c2cccc(Cl)c2)o1)c1cccnc1	17		Non-toxic
O=C(N/N=C/c1ccc(-c2ccccc2Cl)o1)c1cccnc1		inactive	Non-toxic
COc1ccc(Cl)cc1/C=N/NC(=O)c1ccc2c(c1)OCCO2		inactive	
O=C(N/N=C/c1ccc([N+](=O)[O-])o1)c1cc([N+](=O)[O-])cc([N+](=O)[O-])c1O		inactive	
COc1ccc(C(=O)N/N=C\c2ccc(N(C)C)cc2)cc1		inactive	
Cc1ccc(C(=O)N/N=C/c2ccc(-c3cccc(Cl)c3)o2)cn1		inactive	Non-toxic
O=C(N/N=C/c1ccc(-c2cccc(C(F)(F)F)c2)o1)c1ccc(F)cc1	35		
Cc1ccc(C(=O)N/N=C/c2ccc(-c3cc(Cl)c(Cl)cc3Cl)o2)cn1	<5		
O=C(N/N=C/c1cc(/N=N\c2cccc(C(F)(F)F)c2)ccc1O)c1ccc2c(c1)OCO2		inactive	
O=C(N/N=C/c1ccc(-c2cccc(C(F)(F)F)c2)o1)c1ccc(Br)cc1		inactive	
Cc1ccc(C(=O)N/N=C/c2ccc(-c3ccc(C)c(Cl)c3)o2)cn1	21		Non-toxic

Structure (SMILES)	fold change (FC) (J774.A1 [1])	Activity (J774.A1 [1])	Activity (J774.A1 [2])
O=C(N/N=C/c1ccco1)c1ccc(Br)cc1O		inactive	
O=C(N/N=C/c1ccc([N+](=O)[O-])o1)c1ccc(O)cc1O		inactive	
O=C(N/N=C/c1cc(Br)cc(I)c1O)c1ccc2c(c1)OCCO2		inactive	
O=C(N/N=C/c1ccco1)c1ccccc1		inactive	
O=C(N/N=C/c1ccc(-c2ccc(Cl)c([N+](=O)[O-])c2)o1)c1ccc2c(c1)OCO2		inactive	
COc1ccc(/C(C)=N/NC(=O)c2ccc3c(c2)OCCO3)cc1[N+](=O)[O-]		inactive	
O=C(N/N=C1\C(=O)N(Cc2cccc3ccccc23)c2ccccc21)c1ccc2c(c1)OCO2		inactive	
COc1cc(/C=N\NC(=O)c2cccc(C)c2O)ccc1OCc1ccccc1		inactive	
COc1cc(/C=N\NC(=O)c2ccc3c(c2)OCO3)ccc1OCc1ccccc1	7		
Cc1ccc(-c2ccc(/C=N/NC(=O)c3cccnc3)o2)cc1Cl	60		Non-toxic
O=C(N/N=C/c1ccc(-c2cccc(Cl)c2)o1)c1ccc([N+](=O)[O-])cc1		inactive	
COc1ccc(/C=N/NC(=O)c2ccc3c(c2)OCO3)c(OC)c1		inactive	
O=C(N/N=C/c1ccc(Br)o1)c1ccccc1		inactive	
O=C(N/N=C/c1ccc(-c2cccc(Br)c2)o1)c1ccccn1		inactive	Non-toxic
CN(C)c1ccc(/C=N\NC(=O)c2ccccc2O)cc1		inactive	
CC(C)N1C(=O)/C(=N\NC(=O)c2ccc3c(c2)OCO3)c2ccccc21		inactive	
Cc1ccc(C(=O)N/N=C/c2ccc(-c3ccc(Cl)c(Cl)c3)o2)cn1		inactive	Non-toxic
Cc1ccc(C(=O)N/N=C/c2ccc(-c3cccc(C(F)(F)F)c3)o2)cn1	<5		
CC(C)(C)c1ccc(C(=O)N/N=C/c2ccc(-c3ccc([N+](=O)[O-])cc3)o2)cc1		inactive	
CCN1C(=O)/C(=N\NC(=O)c2ccc3c(c2)OCO3)c2ccccc21		inactive	
O=C(/C=C\c1ccco1)Oc1ccc(/C=N\NC(=O)c2ccc3c(c2)OCO3)cc1		inactive	
O=C(N/N=C/c1ccc(-c2cc(Cl)ccc2Cl)o1)c1ccc([N+](=O)[O-])cc1	<5		

Structure (SMILES)	fold change (FC) (J774.A1 [1])	Activity (J774.A1 [1])	Activity (J774.A1 [2])
O=C(N/N=C/c1ccc(-c2ccc(O)c(C(=O)O)c2)o1)c1cccnc1		inactive	
O=C(N/N=C/c1ccc(-c2cccc(Br)c2)o1)c1cccnc1	50		
O=C(O)COc1ccccc1/C=N/NC(=O)c1ccc2c(c1)OCO2		inactive	
COc1ccc(C(=O)N/N=C/c2ccc(-c3ccc(Cl)c(C(=O)O)c3)o2)cc1		inactive	
O=C(N/N=C/c1ccc(-c2ccc(Cl)c(Cl)c2)o1)c1ccccc1O		inactive	
CCc1ccc(C(=O)N/N=C/c2ccc(-c3ccc(C)c(Cl)c3)o2)nc1		inactive	Non-toxic
CCOc1cc(/C=N\NC(=O)c2ccc3c(c2)OCO3)ccc1OC(=O)c1ccc(Br)cc1	<5		
Cc1ccc(C(=O)N/N=C/c2ccc(-c3cccc(Br)c3)o2)cn1		inactive	Non-toxic
O=C(N/N=C/c1ccc(-c2ccc([N+](=O)[O-])cc2)o1)c1cccc(O)c1		inactive	
O=C(N/N=C/c1ccc(-c2cccc(C(F)(F)F)c2)o1)c1cc(I)ccc1Cl	<5		
O=C(N/N=C/c1ccc(-c2cc(Cl)c(Cl)cc2Cl)o1)c1cccnc1		inactive	Non-toxic
COc1ccc(Br)cc1C(=O)N/N=C/c1ccc(C)o1		inactive	
O=C(N/N=C/c1ccc(-c2ccc(Cl)cc2)o1)c1cccnc1	15		Non-toxic
O=C(N/N=C/c1cc(/N=N\c2cccc3ccccc23)ccc1O)c1ccc2c(c1)OCO2		inactive	
O=C(N/N=C/c1ccc(-c2ccc(Cl)cc2Cl)o1)c1cncc(Br)c1		inactive	Non-toxic
COc1ccc(-c2ccc(/C=N/NC(=O)c3ccc([N+](=O)[O-])cc3)o2)cc1Cl		inactive	
Cc1ccc(-c2ccc(/C=N/NC(=O)c3cncc(Br)c3)o2)cc1Cl	10		Non-toxic
CN(C)c1ccc(/C=N\NC(=O)c2cccc(F)c2)cc1		inactive	
O=C(N/N=C/c1ccc(-c2ccc(Cl)cc2Cl)o1)c1ccccc1[N+](=O)[O-]		inactive	
Cc1ccc(C(=O)N/N=C/c2ccc(-c3cccc(Cl)c3Cl)o2)cn1		inactive	Non-toxic
COc1cc(/C=N\NC(=O)c2ccc3c(c2)OCO3)ccc1OC(=O)c1ccco1		inactive	
O=C(N/N=C/c1ccc(I)o1)c1ccccc1F		inactive	

Structure (SMILES)	fold change (FC) (J774.A1 [1])	Activity (J774.A1 [1])	Activity (J774.A1 [2])
Cc1ccc(C(=O)N/N=C/c2ccc(-c3ccc(Cl)cc3)o2)cn1		inactive	Non-toxic
C/C(=N\NC(=O)c1ccc2c(c1)OCO2)c1cccc([N+](=O)[O-])c1		inactive	
O=C(N/N=C/c1ccco1)c1cccc(F)c1		inactive	
O=C(N/N=C/c1ccc(-c2cccc(C(F)(F)F)c2)o1)c1ccc([N+](=O)[O-])cc1	<5		
CCOc1ncccc1C(=O)N/N=C/c1ccc([N+](=O)[O-])o1		inactive	
Cc1ccc(C(=O)N/N=C/c2ccc(-c3ccc(Cl)cc3Cl)o2)cn1		inactive	Non-toxic
O=C(N/N=C/c1c(O)ccc2ccccc12)c1ccc2c(c1)OCO2		inactive	
O=C(N/N=C/c1ccc(-c2ccc(Cl)c(Cl)c2)o1)c1ccncc1		inactive	Non-toxic
O=C(N/N=C/c1ccc(-c2ccc(Cl)cc2)o1)c1ccncc1		inactive	Non-toxic
O=C(N/N=C/c1ccc(-c2ccccc2Cl)o1)c1ccc(Cl)cc1Cl	<5		
O=C(N/N=C/c1cc(Br)c(Br)o1)c1ccc2c(c1)OCCO2		inactive	
O=C(N/N=C/c1ccc(-c2ccc(Cl)cc2)o1)c1cncc(Br)c1	25		Non-toxic
O=C(N/N=C/c1cc(Br)cc(Br)c1OC(=O)c1ccccc1)c1ccc2c(c1)OCO2	<5		
Cc1cc(C)n(Cc2ccc(C(=O)N/N=C/c3ccco3)cc2)n1		inactive	
O=C(N/N=C/c1ccco1)c1cccnc1		inactive	
O=C(/C=C/c1ccco1)Oc1cccc(/C=N/NC(=O)c2ccc3c(c2)OCO3)c1		inactive	
O=C(N/N=C/c1ccc(-c2ccc(Cl)c(Cl)c2)o1)c1ccc2c(c1)OCO2	<5		
COc1ccccc1OCc1ccc(C(=O)N/N=C/c2ccco2)cc1		inactive	
COc1cc(Br)ccc1C(=O)N/N=C/c1ccco1		inactive	
